In ChEMBL document CHEMBL1121718, “Novel tetracyclic spiropiperidines. 1. 3-Aryl-1,3-dihydrospiro[benzo[c]thiophene-1,4'-piperidines] as potential antidepressants” (1981):

How the values were obtained:
[1] = tested on: Mus musculus; experiment: Antidepressant activity was measured by the inhibition of tetrabenazine (TBZ) ptosis in mice after i.p. administration.; format: functional; conditions: ip
How it was run: (§1)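 Male Charles River CD-1 mice (20–30 g), groups of five, dosed ip with compound in distilled water plus a few drops of Tween 80. Tetrabenazine methanesulfonate was given at 40 mg/kg ip 30 min later. After another 30 min, ptosis was scored 0–2 (eyes open, half-open, closed). ED50 and 95% confidence intervals came from linear regression of the scores.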

[2] = tested on: Mus musculus; experiment: Antidepressant activity was measured by the inhibition of tetrabenazine ptosis in mice after po administration.; format: functional
How it was run: as §1, with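 “dosed orally” for “dosed ip”, “ip 60” for “ip 30”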

[3] = tested on: Rattus norvegicus; experiment: Antidepressant activity was measured by the potentiation of head twitching induced by 5-hydroxy-tryptophan in pargyline-pretreated rats after ip administration; format: functional
How it was run: (§2)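 Male Wistar rats (150–200 g), six per group (ten per dose in dose-range runs), received pargyline HCl 75 mg/kg sc 4 h before testing. Compound in distilled water plus Tween 80 was given ip 30 min before, then L-5-HTP 1.0 mg/kg ip. From 5 min after 5-HTP, rats were observed 15 min for head twitching with coarse tremors. Results are percent potentiation normalized to vehicle; ED50 with 95% limits by linear regression.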

[4] = tested on: Mus musculus; experiment: Antidepressant activity was measured by the inhibition of tetrabenazine (TBZ) ptosis in mice after ip administration; format: functional; how it was run: as §1
[5] = tested on: Mus musculus; experiment: Antidepressant activity was measured by the inhibition of tetrabenazine (TBZ) ptosis in mice after po administration; format: functional
How it was run: as §1, with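 “dosed orally” for “dosed ip”, “ip 60” for “ip 30”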

[6] = tested on: Rattus norvegicus; experiment: Antidepressant activity was measured by the potentiation of head twitching induced by 5-hydroxy-tryptophan in pargyline-pretreated rats after ip administration;d=Seizures before 5-HTP dosing; format: functional, organism-based; how it was run: as §2
[7] = tested on: Rattus norvegicus; experiment: Antidepressant activity was measured by the potentiation of head twitching induced by 5-hydroxy-tryptophan in pargyline-pretreated rats after po administration.
[8] = tested on: Mus musculus; experiment: Antidepressant activity was measured by the inhibition of tetrabenazine (TBZ) ptosis in mice after po administration […]; format: functional
[9] = tested on: Rattus norvegicus; experiment: Antidepressant activity was measured by the potentiation of head twitching induced by 5-hydroxy-tryptophan in pargyline-pretreated rats after ip administration; d= Seizures before 5-HTP dosing; format: functional, organism-based; how it was run: as §2

Compound	ED50 [1] [mg/kg]	ED50 [2] [mg/kg]	ED50 [3] [mg/kg]	also measured
CN1CCC2(CC1)SC(c1ccc(Cl)c(Cl)c1)c1ccccc12 (stereo not given)	3.5	6.1	0.58	
CN(C)CCCN1c2ccccc2CCc2ccc(Cl)cc21 [CLOMIPRAMINE]			3.1	ED50 [4]: 0.73 mg/kg; ED50 [5]: 3.5 mg/kg
Br.CN1CCC2(CC1)SC(c1ccccc1F)c1ccccc12 (stereo not given)	3	2.1	> 10	
Clc1ccccc1C1SC2(CCNCC2)c2ccccc21 (stereo not given)		2.2	4.4	
Clc1cccc(C2SC3(CCNCC3)c3ccccc32)c1 (stereo not given)	0.52	1.8		ED50 [6]: Seizures before dosing
Cc1cccc(C2SC3(CCNCC3)c3ccccc32)c1 (stereo not given)	1.9	2.9	0.71	
CN1CCC2(CC1)SC(c1ccccc1Cl)c1ccccc12 (stereo not given)	0.6	3.6	10.1	
CN(C)CCC=C1c2ccccc2CCc2ccccc21 [AMITRIPTYLINE]	1.5	7.8	7.1	
Clc1ccc(C2SC3(CCNCC3)c3ccccc32)cc1 (stereo not given)	2.1	1.6	0.03	ED50 [7]: 0.78 mg/kg
CN1CCC2(CC1)SC(c1cccc(F)c1)c1ccccc12 (stereo not given)	0.83	3.3	> 10	
c1ccc(C2SC3(CCNCC3)c3ccccc32)cc1 (stereo not given)	1.1		3	ED50 [8]: 1.1 mg/kg
CN1CCC2(CC1)SC(c1ccc(F)cc1)c1ccccc12 (stereo not given)	1.4	3.1	1.5	
Br.CN1CCC2(CC1)SC(c1cccc(Cl)c1)c1ccccc12 (stereo not given)	0.9	1.3		ED50 [9]: Seizures before dosing
Br.Cc1cccc(C2SC3(CCN(C)CC3)c3ccccc32)c1 (stereo not given)	~20		> 2	
Cc1ccccc1C1SC2(CCN(C)CC2)c2ccccc21 (stereo not given)	0.77	1.3	> 10	
Cc1ccc(C2SC3(CCNCC3)c3ccccc32)cc1 (stereo not given)	0.69	3.6	0.16	

Compound	ED50 [1] [mg/kg]	ED50 [2] [mg/kg]	ED50 [3] [mg/kg]	also measured
Fc1ccccc1C1SC2(CCNCC2)c2ccccc21 (stereo not given)	0.78	6.6	3.9	
Clc1ccc(C2SC3(CCNCC3)c3ccccc32)cc1Cl (stereo not given)		0.82	0.4	
CNCCC(Oc1ccc(C(F)(F)F)cc1)c1ccccc1 (stereo not given) [FLUOXETINE]			0.6	
Cc1ccc(C2SC3(CCN(C)CC3)c3ccccc32)cc1 (stereo not given)	~3		1	
CN1CCC2(CC1)SC(c1ccccc1)c1ccccc12 (stereo not given)			3.4	ED50 [4]: 2.5 mg/kg; ED50 [5]: 4.6 mg/kg
FC(F)(F)c1cccc(C2SC3(CCNCC3)c3ccccc32)c1 (stereo not given)	1.2	1.7		
Cc1ccccc1C1SC2(CCNCC2)c2ccccc21 (stereo not given)		1.4	2.8	
Br.CN1CCC2(CC1)SC(c1ccc(Cl)cc1Cl)c1ccccc12 (stereo not given)	1.6	3.8	0.91	
CNCCCN1c2ccccc2CCc2ccccc21 [DESIPRAMINE]			> 10	ED50 [4]: 0.8 mg/kg; ED50 [5]: 1.6 mg/kg
Fc1ccc(C2SC3(CCNCC3)c3ccccc32)cc1 (stereo not given)	0.67	2.1	0.32	
Clc1ccc(C2SC3(CCNCC3)c3ccccc32)c(Cl)c1 (stereo not given)	2.4	3.8	2.2	
CN1CCC2(CC1)SC(c1ccccc1)c1ccc(F)cc12 (stereo not given)	1.8	2.8	> 10	
Fc1cccc(C2SC3(CCNCC3)c3ccccc32)c1 (stereo not given)		3.1	0.16	
CN1CCC2(CC1)SC(c1cccc(C(F)(F)F)c1)c1ccccc12 (stereo not given)	0.73	1.6	0.52	
CN1CCC2(CC1)SC(c1ccc(Cl)cc1)c1ccccc12 (stereo not given)	1.3	1.4	0.4	
